The source made the active and inactive calls. The calls are words filed in the database; no cut-off is given here.

This passage reports IC50, viability and Activity results from ChEMBL document CHEMBL2146370, “Newly synthesized bis-benzimidazole derivatives exerting anti-tumor activity through induction of apoptosis and autophagy” (Bioorg Med Chem Lett, 2012).

Series [1] deals with HeLa. Briefly: Cytotoxicity against human HeLa cells after 72 hrs by MTT assay. Format: functional, cell-based. In a few lines:
(§1)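 MTT assay in HeLa, HL60 and U937 cancer lines. IC50 in µM is the mean ± SD of three independent experiments. 5-Fluorouracil and paclitaxel served as positive controls.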

The test system of series [2] is HL-60. Briefly: Cytotoxicity against human HL60 cells after 72 hrs by MTT assay. The class given is functional, cell-based. Conditions: HL-60, 72 h. In a few lines: as §1
In general terms: Tetrazolium dyes change colour on reduction, which living cells bring about.

Series [3] has as its system U-937. The experiment in a line: Cytotoxicity against human U937 cells after 72 hrs by MTT assay. Format: functional, cell-based. Conditions: U-937, 72 h. In a few lines: as §1
The nature of series [4]: Cytotoxicity against human PBMC cells assessed as cell viability at 5 uM after 24 hrs by MTT assay. Conditions: read-out: Activity. Format: cell-based. In outline: (§2)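 PBMC from three healthy adult volunteers, seeded at 5 × 10^5 cells/well in 96-well plates; cultured with various doses of test agent for 12, 24, 48 and 72 h; viability read out; n=3, mean ± SD; significance p < 0.05.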

Series [5] can be described thus: Cytotoxicity against human PBMC cells assessed as cell viability at 5 uM after 12 hrs by MTT assay. The class given is cell-based. Conditions: read-out: Activity. In outline: as §2
Series [6] can be described thus: Cytotoxicity against human PBMC cells assessed as cell viability at 5 uM after 48 hrs by MTT assay. Conditions: read-out: Activity. Format: cell-based. In a few lines:
as §2

The nature of series [7]: Cytotoxicity against human PBMC cells assessed as cell viability at 5 uM after 72 hrs by MTT assay. Format: cell-based. Conditions: read-out: Activity. In outline:
as §2

Series [8] relates to HL-60. Briefly: Cell cycle arrest in human HL60 cells assessed as accumulation at sub-G1 phase after 72 hrs by PI-based flow cytometry analysis ( Rvb = 1.73 +/-0.08 %). Format: functional. In a few lines: (§3)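 HL60 cells exposed to 0.5 µM for 24, 48 and 72 h alongside untreated controls. Apoptosis was quantified by flow cytometry as the subG1 fraction.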
(In flow cytometry, cells or beads pass a laser one at a time.)

The test system of series [9] is HL-60. The experiment in a line: Cell cycle arrest in human HL60 cells assessed as accumulation at sub-G1 phase after 24 hrs by PI-based flow cytometry analysis ( Rvb = 1.73 +/-0.08 %). Format: functional. In outline:
as §3

Series [10] concerns HL-60. Briefly: Induction of autophagy in human HL60 cells at 0.5 umol/L after 72 hrs by MDC staining based flow cytometry (reference value: 2.27 +/- 0.43 %). Format: functional. In a few lines: (§4)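 HL60 cells were treated with 0.5 µmol L-1 for 0, 24, 48 or 72 h, stained with MDC, and fluorescence intensity was analysed by flow cytometry.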
Series [11] has as its system HL-60. The experiment in a line: Induction of autophagy in human HL60 cells at 0.5 umol/L after 24 hrs by MDC staining based flow cytometry (reference value: 2.27 +/- 0.43 %). Format: functional. In outline:
as §4

For series [12], the system named is HL-60. Briefly: Cell cycle arrest in human HL60 cells assessed as accumulation at sub-G1 phase after 48 hrs by PI-based flow cytometry analysis ( Rvb = 1.73 +/-0.08 %). Format: functional. In a few lines:
as §3

Series [13] deals with HL-60. Briefly: Induction of apoptosis in human HL60 cells assessed as decrease in number of MDC-positive cells at 0.5 uM after 24 hrs by MDC staining-based fluorescence analysis in presence of 3-MA. The class given is functional, cell-based. In outline:
(§5)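 HL60 cells were treated 24 h with 0.5 µM, with or without 1 mM 3-MA added beforehand. MDC-positive (autophagic) ratio and apoptotic ratio were measured by flow cytometry. Mean ± SD, n = 3.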

Series [14] deals with HL-60. The experiment in a line: Induction of apoptosis in human HL60 cells assessed as non-adherent dead cell at 0.5 uM after 48 hrs by phase contrast microscopy. Format: functional, cell-based. In a few lines:
(§6)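 HL60 cells were cultured with 0.5 µM for 24, 48 and 72 h. Morphology was compared with untreated control cells by microscopy.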

Series [15] deals with HL-60. The experiment in a line: Induction of autophagy in human HL60 cells assessed as increase in beclin 1 level at 0.5 umol/L by Western blot analysis. The class given is functional, cell-based. Conditions: TDE = time-dependent effect. In a few lines: (§7)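 HL60 cells were treated with 0.5 µmol L-1 over a time course and analysed by Western blot for Beclin-1 and LC3-I to LC3-II conversion, with β-actin as loading control.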
Background: Immunoblotting shows a protein as a band on a membrane.

The test system of series [16] is HL-60. Briefly: Induction of autophagy in human HL60 cells assessed as formation of autophagic vacuoles at 0.5 umol/L by MDC staining-based flow cytometry. Conditions: TDE = time-dependent effect. Format: functional, cell-based. In a few lines: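 Autophagic vacuoles were labelled with monodansylcadaverine and viewed by fluorescence microscopy. MDC fluorescence intensity was quantified by flow cytometry after 0.5 µmol L-1 treatment.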

The subject of series [17] is HL-60. Briefly: Induction of apoptosis in human HL60 cells assessed as fragmentation of nuclei into apoptotic bodies at 0.5 uM after 48 hrs by phase contrast microscopy. Format: functional, cell-based. In outline:
as §6

The test system of series [18] is HL-60. The experiment in a line: Cell cycle arrest in human HL60 cells assessed as accumulation at sub-G1 phase by PI-based flow cytometry analysis. Format: functional. Conditions: TDE = time-dependent effect. In outline:
as §3

Series [19] has as its system HL-60. The experiment in a line: Induction of apoptosis in human HL60 cells assessed as round cell with shrunken nuclei at 0.5 uM after 48 hrs by phase contrast microscopy. Format: functional, cell-based. In outline:
as §6

Series [20] has as its system HL-60. Briefly: Induction of apoptosis in human HL60 cells assessed as decrease in apoptotic ratio at 0.5 uM after 24 hrs by MDC staining-based fluorescence analysis in presence of 3-MA. The class given is functional, cell-based. In outline:
as §5

Series [21] deals with HL-60. The experiment in a line: Induction of apoptosis in human HL60 cells assessed as membrane blebbing at 0.5 uM after 48 hrs by phase contrast microscopy. Format: functional, cell-based. In a few lines: as §6
Series [22] concerns HL-60. The experiment in a line: Induction of autophagy in human HL60 cells at 0.5 umol/L after 48 hrs by MDC staining based flow cytometry (reference value: 2.27 +/- 0.43 %). The class given is functional. In outline:
as §4

Series [23] has as its system HL-60. The experiment in a line: Induction of apoptosis in human HL60 cells assessed as retraction of cellular process at 0.5 uM after 24 hrs by phase contrast microscopy. Format: functional, cell-based. In a few lines:
as §6

Series [24] has as its system HL-60. Briefly: Induction of autophagy in human HL60 cells assessed as increase in LC3-II level at 0.5 umol/L by Western blot analysis. The class given is functional, cell-based. Conditions: TDE = time-dependent effect. In a few lines:
as §7

The test system of series [25] is HL-60. The experiment in a line: Induction of apoptosis in human HL60 cells assessed as chromatin condensation by acridine orange staining-based fluorescence microscopy. Format: functional, cell-based. In a few lines: (§8)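 HL60 cells were stained with acridine orange and examined under a fluorescence microscope for chromatin condensation and nuclear fragmentation, with control-medium cells as reference.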

In series [26] the test system is HL-60. Briefly: Induction of apoptosis in human HL60 cells assessed as nuclear fragmentation by acridine orange staining-based fluorescence microscopy. The class given is functional, cell-based. In outline: as §8
In series [27] the test system is PBMC. Briefly: Cytotoxicity against human PBMC cells assessed as cell viability at 160 uM after 24 to 72 hrs by MTT assay. The class given is cell-based. In a few lines:
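PBMC were taken from three healthy adult volunteers and seeded at 5 × 10^5 cells/well. They were cultured 12, 24, 48 and 72 h across a range of concentrations up to 160 µM, with 5-FU for comparison. Viability is mean ± SD, n=3, compared by p < 0.05.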

Series [28] relates to HL-60. Briefly: Induction of apoptosis in human HL60 cells assessed as round in cell shape at 0.5 uM after 24 hrs by phase contrast microscopy. The class given is functional, cell-based. In outline:
as §6

What is called IC50 is the midpoint of a concentration-inhibition curve. A lower IC50 goes with inhibition by little substance. In the case of `CN1CCN(c2ccc3[nH]c(-c4ccc5[nH]c(-c6ccc(O)cc6)nc5c4)nc3c2)CC1` [HOECHST 33258], the IC50 is 51.3 µM in [1], 32.4 µM in series [2] and 15.4 µM in series [3].

As to `O=c1[nH]cc(F)c(=O)[nH]1` [FLUOROURACIL], the viability at 24 h, 5 µM in series [4] came to 94%. The viability at 12 h, 5 µM in series [5] was found to be 98%. The concentration for half-maximal inhibition (IC50) amounted to 0.28 µM in series [1], 0.06 µM in series [2] and 1.07 µM in [3]. Moreover, the viability at 48 h, 5 µM in [6] was 87%. Besides, in series [7], the viability at 72 h, 5 µM worked out at 76%.

Turning to `Clc1ccc(-c2nc3cc(Oc4ccc5[nH]c(-c6ccc(Cl)cc6Cl)nc5c4)ccc3[nH]2)c(Cl)c1`, the 50% inhibitory concentration (IC50) in [1] came to 17.2 µM; in series [2], 15.8 µM; in series [3], 20.5 µM.

On to `Brc1ccc(-c2nc3cc(Oc4ccc5[nH]c(-c6ccc(Br)cc6)nc5c4)ccc3[nH]2)cc1`, for which the IC50 in series [1] amounted to 20.4 µM; in series [2], 17.2 µM; in series [3], 21.7 µM.

In the case of `CC(=O)O[C@H]1C(=O)[C@@]2(C)[C@H]([C@H](OC(=O)c3ccccc3)[C@]3(O)C[C@H](OC(=O)[C@H](O)[C@@H](NC(=O)c4ccccc4)c4ccccc4)C(C)=C1C3(C)C)[C@]1(OC(C)=O)CO[C@@H]1C[C@@H]2O` [PACLITAXEL], the values for the 50% inhibitory concentration (IC50) in series [2] and in series [3] were 0.00282 µM and 0.00337 µM, respectively.

For `COc1cc(OC)cc(-c2nc3cc(Oc4ccc5[nH]c(-c6cc(OC)cc(OC)c6)nc5c4)ccc3[nH]2)c1`, the figures for the IC50 in series [1], in series [2] and in series [3] were 8.59 µM, 6.35 µM and 7.09 µM, respectively.

Regarding `COc1cc(-c2nc3cc(Oc4ccc5[nH]c(-c6cc(OC)c(OC)c(OC)c6)nc5c4)ccc3[nH]2)cc(OC)c1OC`, the half-maximal inhibitory concentration (IC50) in [1] was 9.37 µM; in series [2], 7.56 µM; in [3] it was 6.92 µM.

For the molecule `Fc1ccc(-c2nc3cc(Oc4ccc5[nH]c(-c6ccc(F)cc6)nc5c4)ccc3[nH]2)cc1`, the results for the IC50 in series [1], in [2] and in series [3] were 22.8 µM, 23.2 µM and 22.6 µM, respectively.

On to `COc1cc(-c2nc3cc(Oc4ccc5[nH]c(-c6ccc(O)c(OC)c6)nc5c4)ccc3[nH]2)ccc1O`, for which the IC50 came to 10.6 µM in series [1], 8.17 µM in series [2] and 5.6 µM in series [3].

On to `c1ccc(-c2nc3cc(Oc4ccc5[nH]c(-c6ccccc6)nc5c4)ccc3[nH]2)cc1`, for which the half-inhibitory concentration (IC50) is 18.4 µM in series [1], 16.5 µM in [2] and 17.1 µM in [3].

With `COc1ccc(-c2nc3cc(Oc4ccc5[nH]c(-c6ccc(OC)cc6)nc5c4)ccc3[nH]2)cc1`, the Activity in series [8] was 89.61%; in [9] it was 13.8%; in series [10], 89.65%; in series [11], 9.79%; in [12] it was 63.02%; in [15], “tde”. For the same molecule, the Activity result in series [16] is “tde”; in series [18], “tde”; in [22] it was 47.27%; in [24] it was “tde”; in series [27], “Non-toxic”. In addition, in series [4], the viability at 24 h, 5 µM was 96%. Further, the viability at 12 h, 5 µM in [5] is 98%. Besides, the result in series [13], in series [14], in [17], in [19], in [20] and in series [21] was Active. The result in series [23], in series [25], in series [26] and in series [28] was Active. The concentration for half-maximal inhibition (IC50) in series [1] is 4.96 µM; in series [2] it was 0.56 µM; in series [3], 0.58 µM. In addition, the viability at 48 h, 5 µM in series [6] worked out at 88%. Further, in series [7], the viability at 72 h, 5 µM was found to be 79%.
